The list is not random: actives were taken first. Their share in the collection is about 2.2%.
miR-122 sensor = inhibitors of miR-122 in Huh7 cells. Huh7 miR-122 Renilla luciferase sensor, 48 h; neutral wells = 0, positive control = 100. activation (reporter increase), % at 12.5 µM. 340,000 compounds, 0.3% hits. AID 602342;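 active = mean replicate activation score at least 90 and every replicate individually at or above 90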;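 note: higher luciferase means less miR-122 activity so hits act as miR-122 inhibitors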
NR2E3 ag-1 = activates human NR2E3 receptor | Q9Y5X4 | inhibition of corepressor binding, % at 3.98 µM | CHO-S Gal4-NCOR/VP16-NR2E3 two-hybrid, luciferase | 360,000 compounds, 0.35% hits;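 active = inhibition above the mean of all tested compounds plus 3 SD, cut at about 70% in these data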;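 note: higher means lower luciferase signal from less NR2E3 corepressor binding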
Target sequence (Q9Y5X4 whole entry, looked up, the tested form may be a part): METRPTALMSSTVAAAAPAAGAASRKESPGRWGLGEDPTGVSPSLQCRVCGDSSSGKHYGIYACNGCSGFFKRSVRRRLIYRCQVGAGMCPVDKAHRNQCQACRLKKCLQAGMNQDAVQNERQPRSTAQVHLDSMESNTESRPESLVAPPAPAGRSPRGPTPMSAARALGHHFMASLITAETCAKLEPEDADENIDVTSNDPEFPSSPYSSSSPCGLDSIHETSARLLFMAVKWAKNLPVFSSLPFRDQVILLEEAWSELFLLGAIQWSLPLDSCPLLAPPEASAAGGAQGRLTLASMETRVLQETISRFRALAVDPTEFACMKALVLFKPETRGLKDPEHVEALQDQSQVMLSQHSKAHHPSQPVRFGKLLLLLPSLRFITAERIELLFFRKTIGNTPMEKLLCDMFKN
NR2E3 ag-2 = activates human photoreceptor nuclear receptor NR2E3; GST-NR2E3/biotin-RetCOR TR-FRET, 1536-well; inhibition of corepressor binding, % at 4.78 µM; 320,000 compounds, 0.12% hits; AID 2300;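 active = percent inhibition above the cutoff of mean plus 3 SD of all tested compounds, set per screening campaign, cut at about 20% in these data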
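Format: 1536-well format; test system: GST-NR2E3 and biotin-RetCOR proteins; read-out basis: percent inhibition of TR-FRET ratio; timing: 5 h incubation at 4 °C; detection: time-resolved FRET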
FGF22 binding = FGF22 (human) thermal shift binding; 340,000 compounds, 1.5% hits; activity (Tm shift, normalised), % at 9.99 µM; recombinant FGF22 thermal shift, SYPRO orange fluorescence; percent of sucrose octasulfate shift, DMSO zero;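 active = mean Tm shift, scaled 0 neutral to 100 positive control, at about 1.3% or above, every replicate too, limit read from the data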
Target sequence (Q9HCT0 whole entry, looked up): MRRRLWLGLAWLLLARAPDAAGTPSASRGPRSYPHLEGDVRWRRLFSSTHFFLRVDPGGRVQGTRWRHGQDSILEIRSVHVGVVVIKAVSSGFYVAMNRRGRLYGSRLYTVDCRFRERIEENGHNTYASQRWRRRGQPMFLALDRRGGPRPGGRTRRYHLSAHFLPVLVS
697 NFkB inh = inhibitors of the PMA/ionomycin-induced NF-kB reporter in 697 B cells; 697 B-cell NF-kB luciferase reporter, 16 h; inhibition, % at 4 µM; 330,000 compounds, 0.33% hits; in the data active = inhibition above about 35%
Jurkat NFkB inh = inhibitors of the PMA/ionomycin-induced NF-kB reporter in Jurkat cells | PMA/ionomycin-induced NF-kB luciferase reporter, luminescence | inhibition, % at 4 µM | 330,000 compounds, 0.53% hits | AID 435003; in the data active = inhibition above about 50%
NR2E3 ag conf = confirmation of human NR2E3 agonists. shares compounds with NR2E3 ag-1. CHO-S mammalian two-hybrid NR2E3-NCOR, luciferase luminescence. inhibition, % at 3.98 µM. 2,300 compounds, 51% hits;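 active = average inhibition above a cutoff equal to the mean inhibition of all tested compounds plus one SD, cut at about 70% in these data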
VP16 counter = GAL4-VP16 reporter inhibition in NR2E3 agonist counterscreen. inhibition, % at 3.98 µM. AID 624379. shares compounds with NR2E3 ag-1. CHO-S GAL4-VP16 luciferase reporter, luminescence. 2,300 compounds, 29% hits;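 active = mean inhibition above a cutoff equal to the average over all tested compounds plus one standard deviation, cut at about 70% in these data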;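 note: luciferase from a UAS reporter driven by GAL4-VP16 transactivation; higher means less reporter light so more repression of VP16 activity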
Numbers stand for hits; . = inactive; / = no result shown.

SMILES	miR-122 sensor	NR2E3 ag-1	NR2E3 ag-2	FGF22 binding	697 NFkB inh	Jurkat NFkB inh	NR2E3 ag conf	VP16 counter
CCN(CC)CC(C)(C)C(=O)/C=C/c1ccc(/C=C/C(=O)C(C)(C)CN(CC)CC)cc1	/	103	/	.	/	/	96	.
COCC(=O)N(C)C[C@H]1Oc2cc(-c3ccccc3F)ccc2S(=O)(=O)N([C@H](C)CO)C[C@@H]1C	.	/	/	.	/	/	/	/
CCC(=O)N1C[C@@H](C)[C@H](OC)CN(C)C(=O)c2cc(NC(=O)c3ccc(OC)cc3)ccc2OC[C@H]1C	.	/	/	/	/	/	/	/
O=C(NCC1CC1)[C@H]1[C@H](CO)[C@H]2Cn3c(ccc(-c4ccncc4)c3=O)[C@H]2N1Cc1cocn1	.	/	/	.	/	/	/	/
O=C(Nc1cc(C(F)(F)F)ccc1N1CCOCC1)c1ccco1	.	103	.	/	.	.	.	.
CSc1ccccc1CNc1nc(NCC2CC2)nc2ccsc12	.	72	/	.	/	/	.	.
COc1ccc(S(=O)(=O)Nc2cccc3c2O[C@@H](CN(C)S(=O)(=O)c2ccccc2)[C@H](C)CN([C@@H](C)CO)C3=O)cc1	.	/	/	.	/	/	/	/
O=C(N[C@@H](Cc1ccc(O)cc1)C(=O)O)C(c1ccccc1)c1ccccc1	/	.	.	.	.	.	/	/
COCC(=O)N1CC2(C1)[C@@H](c1ccc(-c3ccc(F)cc3)cc1)[C@H](CO)N2C(=O)C1CC1	/	/	/	.	/	/	/	/
CCCN1C[C@@H](C)[C@@H](OC)CN(C)C(=O)c2cc(NS(=O)(=O)CC)ccc2OC[C@H]1C	.	/	/	.	/	/	/	/
CC(=O)OC[C@]12CC[C@H]3[C@@](C)(CC[C@H]4C(C)(C)CCC[C@]34C)[C@@H]1CC(C1=CC(=O)OC1O)O2 (some centres undefined)	.	102	/	.	/	/	100	100
Cc1csc2c(N3CCN(C(=O)Nc4ccc(OC(F)(F)F)cc4)CC3)ncnc12	/	.	.	.	.	.	90	71
N#C/C(=N\Nc1ccc(Cl)cc1)C(=O)c1ccsc1	.	81.3	.	.	.	.	100.0	88.2
CCOC(=O)c1cnc(-n2nc(C)cc2C)nc1Nc1ccc(OC)cc1	.	.	.	/	.	.	/	/
COc1ccc(CCNC(=O)c2cc3ccc(Cl)cc3nc2N)cc1	/	89.9	/	/	/	/	90.1	77.5
CCNC(=O)C[C@H]1CC[C@@H]2[C@@H](COc3ccc(NC(=O)Nc4ccc(C)cc4)cc3C(=O)N2C)O1	.	/	/	.	/	/	/	/
Cc1nnc(NC(=O)c2c(-c3ccccc3Cl)noc2C)s1	/	.	.	.	.	.	/	/
C/C=C/c1ccc2c(c1)O[C@H](CN(C)C(=O)Cc1ccncc1)[C@H](C)CN([C@H](C)CO)S2(=O)=O	.	/	/	.	/	/	/	/
Cc1ccccc1Nc1c(-c2cccnc2)nc2ccccn12	.	.	.	/	.	.	/	/
CCOC(=O)CSc1nnc(CNC(=O)c2ccc(S(=O)(=O)N(C)C)cc2)n1C	.	.	.	.	.	.	/	/
O=C(C[C@@H]1C[C@@H]2c3cc(NC(=O)Nc4ccc(F)cc4)ccc3O[C@@H]2[C@@H](CO)O1)NCC1CC1	.	/	/	.	/	/	/	/
O=C(O)c1cc(-c2ccccc2)on1	.	.	.	.	.	.	/	/
O=C(NC(=S)N1CCN(c2nc(-c3ccccc3)cs2)CC1)c1cncc(Br)c1	.	.	.	43	.	.	.	.
CCC(=O)N1CCc2cc(S(=O)(=O)CCC(=O)N3CCN(c4ccc(Cl)cc4)CC3)ccc21	/	.	.	.	.	.	.	.
O=[N+]([O-])c1cc(Cl)ccc1N1CCOCC1	.	.	.	.	.	.	/	/
SMILES	miR-122 sensor	NR2E3 ag-1	NR2E3 ag-2	FGF22 binding	697 NFkB inh	Jurkat NFkB inh	NR2E3 ag conf	VP16 counter
O=c1[nH]c(SCC2CCCCO2)nc2ccccc12 (centres undefined)	.	.	.	/	.	.	/	/
COc1cccc(S(=O)(=O)N[C@@H]2CC[C@@H](CCn3cc(-c4ccc(F)cc4)nn3)O[C@H]2CO)c1	/	/	/	.	/	/	/	/
Cc1c(C(=O)Nc2ccc(Oc3ccccc3)cc2)sc2nc3n(c(=O)c12)CCC3	.	.	.	/	.	.	87	.
Cc1noc(C)c1S(=O)(=O)Nc1ccc2c(c1)C(=O)N([C@@H](C)CO)C[C@H](C)[C@@H](CN(C)S(=O)(=O)c1cn(C)cn1)O2	.	/	/	.	/	/	/	/
O=C(Nc1ccccc1C(=O)Nc1nnc(C(F)(F)F)s1)c1ccccc1Cl	/	100	.	.	.	.	101	93
CN(C)c1nc(=NCc2ccco2)ss1	/	76.4	.	/	/	/	.	.
CCCNC(=O)Nc1ccc2c(c1)OC[C@@H](C)N(S(C)(=O)=O)C[C@H](C)[C@@H](OC)CN(C)C2=O	/	/	/	.	/	/	/	/
N/C(=N\OC(=O)c1ccc(Cl)cc1)c1cccnc1	.	.	.	/	.	.	/	/
Oc1ccc(Cl)cc1Sc1cc(Cl)ccc1O	.	.	/	2.3	/	/	100.2	.
C[C@H]1CN([C@@H](C)CO)C(=O)c2cccc(NC(=O)c3cnccn3)c2O[C@H]1CN(C)S(=O)(=O)c1ccc(Cl)cc1	.	/	/	/	/	/	/	/
O=C(CN1C(=O)CCC1=O)c1ccc(-c2ccccc2)cc1	/	.	.	.	.	.	/	/
CCN(CC)c1nc(-c2ccccn2)nc(-c2ccccc2)c1C#N	/	83	.	43	.	.	.	.
Cc1ccc(Nc2nc(NCc3cccs3)nc3ccsc23)c(C)c1	.	.	/	.	/	/	/	/
O=C(NCCC1CCCCN1S(=O)(=O)c1cccs1)C(=O)Nc1ccccc1 (centres undefined)	/	.	.	.	.	.	/	/
O=C(NC(Nc1nc2ccc([N+](=O)[O-])cc2s1)(C(F)(F)F)C(F)(F)F)c1cccnc1	/	101	.	.	.	.	98	89
Cc1ccc(S(=O)(=O)NCC[C@@H]2CC[C@@H](NC(=O)Nc3cccc(F)c3)[C@@H](CO)O2)cc1	/	/	/	.	/	/	/	/
c1ccc(CNc2ncnc3sccc23)cc1	/	91.3	.	.	.	.	79.6	.
CC(C)NC(=O)C1(N2C(=O)c3ccccc3C2=O)CCCC1	.	.	/	.	/	/	/	/
CNC(=O)C[C@H]1CC[C@H]2[C@H](COc3ccc(NC(=O)c4cccc(OC)c4)cc3C(=O)N2C)O1	.	/	/	.	/	/	/	/
Cc1cc(N2CCOCC2)nc(NCc2ccccc2)n1	.	.	.	.	.	.	.	.
O=C(OCc1ccccc1)N(CCCCN(CCCNCc1ccccc1)C(=O)OCc1ccccc1)CCCNCc1ccccc1	/	.	/	.	/	/	.	.
Cc1cc(S(=O)(=O)NCc2cccnc2)ccc1F	/	.	.	.	.	.	/	/

Compound activity as filed in PubChem BioAssay.
